Measured values of several laboratories.
Compare with care: the assays were run in different laboratories.
Target: Serine/threonine-protein kinase Nek6 (NEK6, Homo sapiens, UniProt Q9HC98)
Read-out: enzyme activity
Action: inhibitor

SMILES | assay | setting | remaining activity [%]
Oc1cccc(-c2nc(N3CCOCC3)c3oc4ncccc4c3n2)c1 |  | 10 µM | 87
CC(C)(O)[C@H]1CC[C@H](Nc2ccc3ncc(-c4cccc(C(F)(F)F)c4)n3n2)CC1 |  | 1 µM | 99.7
CCN(CC)c1ccc(C2=NNC(=O)CC2C)cc1[N+](=O)[O-] (stereo not drawn) |  | 10 µM | 93
Nc1nc(NC2CCCCC2)sc1C(=O)c1ccccc1 |  | 10 µM | 113
COc1cc(Nc2cnc(C#N)c(O[C@H](C)CN(C)C)n2)ncc1-c1cnn(C)c1 | radiometric | 1 µM | 97
FC(F)c1nc2ccccc2n1-c1nc(N2CCOCC2)nc(N2CCOCC2)n1 |  | 10 µM | 83
Cc1sc(C(=O)NC2COC2)cc1-n1cc(NC(=O)Nc2c(F)cccc2Cl)cn1 |  | 10 µM | 92.7
Cc1[nH]c(/C=C2\C(=O)Nc3ccc(F)cc32)c(C)c1C(=O)N[C@H]1CCN(C(=O)N(C)C)C1 |  | 0.1 µM | 131
CC(C)(C)c1nc2c(s1)c1nc(N)ncc1c1ccc(NS(=O)(=O)c3c(F)cccc3F)c(F)c12 | radiometric | 1 µM | 96
O=C(Nc1cnn(-c2csc(C(=O)NC3COC3)c2)c1)Nc1c(F)cccc1Cl |  | 5 µM | 86.8
CCN(CC)CCNC(=O)c1c(C)[nH]c(/C=C2\C(=O)Nc3ccc(F)cc32)c1C |  | 1 µM | 103
COc1cc(Cl)c(C(=O)N[C@@H](CN[C@H]2CC[C@@H](N)CC2)Cc2ccc(C#N)cc2)cc1-c1ccc(CN[C@H](C)c2ccc(C)cc2)o1 |  | 1 µM | 111
